TbHK1 inh: blocks Trypanosoma brucei hexokinase 1 activity. recombinant TbHK1, G6PDH-coupled NADH A340. 220,000 tested, 0.11% active. inhibition, % at 10 µM. AID 1430;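 active means inhibition of 50% or more in the single-dose primary screen; inactive means inhibition below 50%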
S1P4 antag: human S1P4 receptor antagonism. O95977. S1P4-expressing cells, antagonist mode, reporter read-out. inhibition, % at 4.98 µM. 220,000 tested, 0.26% active; in the data active means inhibition above about 29%;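 further: 0% = wells stimulated with agonist and 100% = vehicle wells without agonist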
Target sequence (O95977 whole entry, looked up): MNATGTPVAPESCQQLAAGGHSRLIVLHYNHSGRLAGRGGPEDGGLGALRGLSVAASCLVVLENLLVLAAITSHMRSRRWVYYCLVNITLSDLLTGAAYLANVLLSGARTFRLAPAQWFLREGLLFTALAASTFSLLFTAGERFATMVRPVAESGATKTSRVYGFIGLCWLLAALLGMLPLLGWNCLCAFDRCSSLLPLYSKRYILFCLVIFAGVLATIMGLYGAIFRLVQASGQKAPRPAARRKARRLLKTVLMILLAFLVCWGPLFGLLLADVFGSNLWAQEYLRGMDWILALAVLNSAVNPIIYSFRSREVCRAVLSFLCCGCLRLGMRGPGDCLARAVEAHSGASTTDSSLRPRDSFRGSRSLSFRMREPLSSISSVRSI
S1P4 ag: activates the human S1P4 receptor; O95977; S1P4-expressing cell line, agonist reporter assay; activation, % at 4.98 µM; 220,000 tested, 0.35% active; AID 1509; in the data active means activation above about 11%;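 further: 0% = DMSO vehicle and 100% = reference agonist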
L929 necroptosis: L929 zVAD cell death inhibition. L929 zVAD necroptosis rescue, ATP luminescence, 24 h; with zVAD 60 µM. viability rescue, % at 10 µM. 220,000 tested, 0.38% active. AID 1377;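 active means activation, scaled between plate controls, above about 75%, limit read from the data; inactive means activation under that limit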;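 further: 0% = zVAD with DMSO and 100% = DMSO alone without zVAD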
TNF death inh: blocks TNF-alpha induced death of Jurkat FADD-/- cells; Jurkat FADD-/- TNF necroptosis rescue, ATP luminescence, 24 h; 0 = TNF only, 100 = no-TNF cells; 220,000 tested, 0.068% active; activation (protection from cell death), % at 10 µM; AID 463075;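 active means activation, meaning protection from cell death, of at least 50% relative to plate controls; inactive means activation below 50%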;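 further: necroptosis triggered by 40 ng/mL TNF-alpha added together with compound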
Dynein cargo inh: blocks dynein driven cargo transport along microtubules | 220,000 tested, 0.47% active | 3617.4 mouse cells, GR-EGFP nuclear translocation imaging; test concentration mostly 20 µM; stimulated with dexamethasone, 1 µM; stronger effect = lower value | z-score, hits read low;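 active means plate z-score of nuclear minus cytoplasmic receptor signal below a set negative limit, without overly bright fluorescence or cell loss, cut at about -3.5 in these data, passing the limit was not always enough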;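 further: z-score of nuclear minus cytoplasmic ring GR-EGFP intensity difference per well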
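medium = tetracycline-free induction medium containing charcoal-stripped FBS | also added = 1.0 µM final dexamethasone stimulus | schedule = 48 h induction, 1 h compound, 30 min dex at 37 °C | technique = fixed, Hoechst-stained cells imaged at 10x for EGFP | measure = GR-EGFP nuclear translocation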
Dynein inh conf: dynein cargo transport inhibition, confirmation. shares compounds with Dynein cargo inh. 1,000 tested, 69% active. 3617.4 GR-EGFP nuclear translocation imaging, dexamethasone-induced. AID 463116. calls only at 20 µM;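 active means inhibition of receptor movement into the nucleus at or above a set limit in both runs, with normal cell brightness and cell count; inconclusive means limit reached in only one run, brightness and count normal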;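 further: dexamethasone at 1 µM final in well for 30 min; nuclear minus cytoplasmic GR-EGFP mean intensity difference in channel 2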
* hit, by the source's call; i = inactive; u = inconclusive; x = not tested or not shown; + = active, no number. Rows were chosen to be rich in hits. Some 1.5% of all compounds tested hit in one or more screens of this group.

SMILES	TbHK1 inh	S1P4 antag	S1P4 ag	L929 necroptosis	TNF death inh	Dynein cargo inh	Dynein inh conf
CC[C@H](C)/C=C(C)/C=C/C(=O)Cc1cc(O)c(C)c(O)c1C=O	-35	x	x	1	-2	-3.8*	+
COc1ccc(CC2(C)OC(c3ccc(C)c([N+](=O)[O-])c3)=NN2C(C)=O)cc1 (configuration not stated)	-5	3	-1	-1	-1	-0.36	x
COc1ccc(NS(=O)(=O)c2cc(NC(=O)[C@@H](NC(=O)c3ccccc3)C(C)C)ccc2C)cc1	5	-18	0	2	-2	-0.33	x
CC(C)c1ccc(/C=C/C(=O)n2nnc3ccccc32)cc1	3	-21	3	0	-20	-4.5*	+
O=c1cc(/N=C/c2coc3c(ccc4ccccc43)c2=O)[nH]c(=S)[nH]1	4	-15	0	2	0	0.65	x
COc1ccc(C(=O)Nc2ccc3cn[nH]c3c2)c(OC)c1	-4	-8	0	69	-4	0.68	x
O=C(/C=C/c1ccc(Cl)cc1)NC(=S)Nc1ccc(NC(=O)c2ccco2)cc1	-19	-8	3	1	5	1	x
CCOC(=O)C(=Cc1ccc(-n2cncn2)cc1)C(=O)OCC	-2	19	0	8	-9	-6.8*	+
COCCN(CC(=O)NC1CCCCC1)C(=O)/C=C/C(=O)c1ccc(OC)cc1O	-8	13	0	1	-14	-3.7*	+
Cc1sc(/C=C2\C(=O)ON=C2c2ccccc2)cc1Br	1	3	2	0	-2	-0.71	x
N#CCCn1cc(C=C(C#N)C#N)c(-c2ccc(-c3ccccc3)cc2)n1	29	-20	0	0	-3	-4.1*	u
O=c1c(Cl)cc(Cl)nn1-c1ccccc1	0	0	0	2	-7	-3.5*	+
Cc1ccnc(N/C=C(\C#N)c2nc(-c3cccc(Br)c3)cs2)c1	-1	-3	-2	0	-2	-12	+
OC(COCc1ccccc1)CN1CCN(c2ccccc2)CC1 (configuration not stated)	7	-17	1	0	-2	3.2	x
O=C(/C=C\c1ccccc1OC(=O)c1ccccc1F)c1cc2ccccc2o1	-13	11	3	1	-1	-4.7*	+
S=C(Nc1ccc(Br)cc1Cl)Nn1cnnc1	-6	-18	2	0	1	-0.22	x
Cn1c(=O)c(Nc2ccc(Cl)cc2)c2c3c(cccc31)C(=O)c1ccccc1-2	-14	-15	-2	-1	-2	-4.3	+
CN(C)S(=O)(=O)N1CCCC(C(=O)c2ccc(-c3ccccc3)cc2)C1 (configuration not stated)	-1	-3	0	64	2	0.0087	x
Cc1ccc2nc(Nc3ccc4[nH]c(=O)[nH]c4c3)c(-n3nc(C)cc3C)nc2c1	-4	8	3	0	-6	-4.4	i
COc1ccc2c(c1)nc(SCC(O)c1ccccc1)n2C (configuration not stated)	2	-13	0	16	5	-1.1	x
O=C(Cn1cnc2ccccc2c1=O)NCc1cccs1	-3	-18	1	1	0	-1.2	x
CCOC(=O)c1sc(NC(=O)CCC(=O)O)nc1C	-1	-3	-1	2	1	0.14	x
Cn1c(-c2ccccc2)c(C(=O)CCl)c2ccccc21	-5	15	1	45	-18	-3.8*	+
C=CCN1C(=O)/C(=C/C=C2/N(CC)c3ccc(S(=O)(=O)N(C)C)cc3N2CC)SC1=S	-6	12	-1	0	-3	-0.78	x
O=C(CN1C(=O)CSc2ccc(S(=O)(=O)N3CCOCC3)cc21)NCCCN1CCc2ccccc2C1	28	0	-1	0	1	-0.5	x
SMILES	TbHK1 inh	S1P4 antag	S1P4 ag	L929 necroptosis	TNF death inh	Dynein cargo inh	Dynein inh conf
O=C(O)c1ccc(NC2=C(Cl)C(=O)c3ccccc3C2=O)cc1	-6	1	-2	9	-29	-5.2*	+
O=C(NCCC1=CCCCC1)c1coc(=O)c(Br)c1	-10	-6	1	-1	-14	-6*	u
CS(=O)(=O)c1ccc(C(=O)OCc2nnc(-c3ccc(Cl)cc3)o2)cc1[N+](=O)[O-]	-1	-8	0	2	0	-5.6*	+
COCCOC(=O)c1c(NC(=O)CN2CCc3ccccc32)sc(C(N)=O)c1C	-11	1	-1	-1	-1	3.7	x
COc1ccc(C(=O)C2CCCN(C(=O)c3noc4c3CCCC4)C2)c(C)c1 (configuration not stated)	9	-3	2	0	0	0.64	x
O=C(Nc1ccc(Cl)cc1)NN1CC(=O)N(c2cccc(C(F)(F)F)c2)CC1=O	-9	3	-2	0	3	-0.18	x
Cc1nc(COC(=O)c2cc(O)c3ccccc3c2O)cs1	2	7	-1	1	-3	-3.6*	i
COC(=O)c1cc(=O)n(Cc2ccc3c(c2)OCO3)c(=Nc2ccc(F)c(Cl)c2)s1	-5	-33	2	-1	-7	-3.6*	+
O=C(Cn1nnc(-c2ccc(Cl)cc2)n1)NCc1ccco1	5	-5	1	2	2	-0.89	x
O=C(Nc1ccccc1-c1ccccc1)C1CCC1	1	10	0	4	1	-1	x
COc1ccc(N(C(=O)CCl)C(C(=O)NCCc2ccccc2)c2cccs2)cc1Cl (configuration not stated)	-1	13	-1	1	-16	-4.8*	+
CC(C)N1C(=O)/C(=C\c2nc3ccccc3c(=O)n2-c2ccccc2)c2ccccc21	-7	2	-3	3	4	-5*	+
N#C/C(=C\Nc1ccc2cn[nH]c2c1)c1nc(-c2ccccc2)cs1	-7	-12	1	14	1	1.3	x
O=C(NC1CCCC1)C(c1ccc(F)cc1)N(Cc1ccc(F)cc1)C(=O)CCl (configuration not stated)	35	-7	1	2	-7	-4.4*	+
O=C(O)CC(Sc1n[nH]c(=S)s1)C(=O)O (configuration not stated)	-10	3	1	0	2	0.26	x
CCCC(=O)OCCNc1cc(SCc2ccco2)c2nonc2c1[N+](=O)[O-]	-5	-6	1	3	-1	-3.9*	+
CCOC(=O)c1c(C)oc2c(F)c(F)c(F)c(F)c2c1=O	-1	1	0	20	-19	-4.6*	+
CCNc1nc(NCC)nc(N/N=C/c2ccc(Br)cc2)n1	-3	-10	1	11	18	-0.79	x
Cc1ccc(-c2cc(C(F)F)nc(S(C)(=O)=O)n2)cc1	0	4	1	4	-18	-4.5*	+
